Among the data in ChEMBL document CHEMBL3797202, “Novel Oxindole Sulfonamides and Sulfamides: EPZ031686, the First Orally Bioavailable Small Molecule SMYD3 Inhibitor” (ACS Med Chem Lett, 2016) are inhibition, IC50 and Papp values, retold here.

SMILES strings stand for the structures. Some results are limits rather than exact numbers.

For data set [1], the target named is T1, Histone-lysine N-methyltransferase EZH1 (Homo sapiens) (UniProt Q92800).
T1 sequence (whole entry): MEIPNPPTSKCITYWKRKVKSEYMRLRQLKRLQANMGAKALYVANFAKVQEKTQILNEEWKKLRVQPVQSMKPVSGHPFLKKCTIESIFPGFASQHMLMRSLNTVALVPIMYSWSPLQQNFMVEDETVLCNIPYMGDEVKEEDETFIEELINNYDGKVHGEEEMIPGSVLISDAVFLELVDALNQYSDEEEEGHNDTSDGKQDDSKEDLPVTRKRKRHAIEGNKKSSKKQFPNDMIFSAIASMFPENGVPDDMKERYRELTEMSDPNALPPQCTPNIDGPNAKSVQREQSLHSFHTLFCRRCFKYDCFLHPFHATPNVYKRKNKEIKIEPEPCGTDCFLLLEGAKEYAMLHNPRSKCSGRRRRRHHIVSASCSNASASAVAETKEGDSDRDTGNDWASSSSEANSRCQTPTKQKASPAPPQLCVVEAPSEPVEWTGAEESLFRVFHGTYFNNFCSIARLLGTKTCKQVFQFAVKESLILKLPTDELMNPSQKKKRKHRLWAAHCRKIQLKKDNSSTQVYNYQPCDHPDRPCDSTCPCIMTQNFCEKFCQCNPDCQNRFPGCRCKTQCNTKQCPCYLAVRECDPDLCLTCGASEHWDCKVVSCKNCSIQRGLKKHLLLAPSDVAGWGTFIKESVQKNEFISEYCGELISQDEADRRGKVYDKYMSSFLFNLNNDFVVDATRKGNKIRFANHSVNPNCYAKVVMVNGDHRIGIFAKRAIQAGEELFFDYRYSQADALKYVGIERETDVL
The data set can be described thus: Inhibition of EZH1 (unknown origin) at 10 uM relative to control.

Data set [2] deals with T2, Histone-lysine N-methyltransferase NSD3 (Homo sapiens) (UniProt Q9BZ95).
T2 sequence (whole entry): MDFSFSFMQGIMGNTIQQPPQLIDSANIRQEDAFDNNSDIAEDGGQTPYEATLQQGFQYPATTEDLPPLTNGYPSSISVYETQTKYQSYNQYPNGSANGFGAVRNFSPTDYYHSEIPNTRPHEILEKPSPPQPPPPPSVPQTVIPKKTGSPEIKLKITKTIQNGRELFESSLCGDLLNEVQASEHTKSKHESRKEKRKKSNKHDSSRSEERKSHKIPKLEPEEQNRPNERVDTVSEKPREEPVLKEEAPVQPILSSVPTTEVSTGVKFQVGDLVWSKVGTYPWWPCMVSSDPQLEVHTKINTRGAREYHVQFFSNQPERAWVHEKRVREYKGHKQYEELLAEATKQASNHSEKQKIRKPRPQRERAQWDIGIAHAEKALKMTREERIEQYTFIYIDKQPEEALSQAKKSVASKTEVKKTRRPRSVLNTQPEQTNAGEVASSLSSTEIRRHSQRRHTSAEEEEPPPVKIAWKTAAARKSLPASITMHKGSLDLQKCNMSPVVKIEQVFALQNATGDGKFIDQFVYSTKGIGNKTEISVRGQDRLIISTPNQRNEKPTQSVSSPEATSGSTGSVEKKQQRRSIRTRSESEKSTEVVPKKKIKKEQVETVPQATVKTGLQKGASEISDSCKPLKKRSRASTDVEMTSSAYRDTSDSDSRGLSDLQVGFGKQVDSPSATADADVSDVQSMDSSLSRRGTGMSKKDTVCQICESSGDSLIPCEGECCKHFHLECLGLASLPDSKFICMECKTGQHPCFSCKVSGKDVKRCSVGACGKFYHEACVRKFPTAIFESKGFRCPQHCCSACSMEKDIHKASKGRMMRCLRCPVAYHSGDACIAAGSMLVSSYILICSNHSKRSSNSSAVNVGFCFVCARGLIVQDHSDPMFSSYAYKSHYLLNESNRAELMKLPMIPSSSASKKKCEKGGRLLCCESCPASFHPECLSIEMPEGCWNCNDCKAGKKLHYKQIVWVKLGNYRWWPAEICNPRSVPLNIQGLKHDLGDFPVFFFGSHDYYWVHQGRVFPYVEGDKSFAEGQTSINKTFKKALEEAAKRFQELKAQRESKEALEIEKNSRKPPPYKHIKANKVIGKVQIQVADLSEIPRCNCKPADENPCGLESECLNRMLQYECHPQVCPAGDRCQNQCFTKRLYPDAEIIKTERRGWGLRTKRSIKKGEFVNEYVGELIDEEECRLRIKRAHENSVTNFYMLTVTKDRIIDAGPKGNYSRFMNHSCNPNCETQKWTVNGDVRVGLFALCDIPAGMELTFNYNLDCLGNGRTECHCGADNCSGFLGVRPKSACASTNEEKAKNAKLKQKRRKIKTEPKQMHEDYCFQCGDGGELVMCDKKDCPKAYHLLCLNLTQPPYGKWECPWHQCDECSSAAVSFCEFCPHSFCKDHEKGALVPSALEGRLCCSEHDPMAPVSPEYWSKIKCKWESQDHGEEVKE
Briefly: Inhibition of WHSC1L1 (unknown origin) at 10 uM relative to control.

For data set [3], the target named is T3, Histone-lysine N-methyltransferase SUV39H1 (Homo sapiens) (UniProt O43463).
T3 sequence (whole entry): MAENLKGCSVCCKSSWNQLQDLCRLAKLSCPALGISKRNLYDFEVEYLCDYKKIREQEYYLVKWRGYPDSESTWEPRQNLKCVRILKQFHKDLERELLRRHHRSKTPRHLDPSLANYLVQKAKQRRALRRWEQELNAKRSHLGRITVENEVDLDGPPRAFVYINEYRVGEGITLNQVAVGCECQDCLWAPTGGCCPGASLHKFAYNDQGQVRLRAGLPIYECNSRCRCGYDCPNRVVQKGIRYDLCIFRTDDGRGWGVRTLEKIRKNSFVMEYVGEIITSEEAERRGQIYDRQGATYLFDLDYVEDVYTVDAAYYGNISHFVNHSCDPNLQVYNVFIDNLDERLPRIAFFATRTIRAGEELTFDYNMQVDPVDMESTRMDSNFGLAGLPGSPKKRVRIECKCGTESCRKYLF
Briefly: Inhibition of SUV39H1 (unknown origin) at 10 uM relative to control.

For data set [4], the target named is Histone-lysine N-methyltransferase, H3 lysine-36 specific (Homo sapiens) (UniProt Q96L73). The data set can be described thus: Inhibition of NSD1 (unknown origin) at 10 uM relative to control.
Data set [5] deals with Histone-lysine N-methyltransferase SETDB1 (Homo sapiens) (UniProt Q15047). Briefly: Inhibition of SETDB1 (unknown origin) at 10 uM relative to control.
The target in data set [6] is N-lysine methyltransferase SMYD2 (Homo sapiens, UniProt Q9NRG4). The data set can be described thus: Inhibition of SMYD2 (unknown origin).
A short description of data set [7]: Apparent permeability in human Caco2 cells at 10 uM incubated for 120 mins by LC-MS/MS analysis. The data set is classed as ADME, cell-based. The following applies: Caco-2. The method, boiled down:
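Caco-2 cell monolayers; permeability measured in the apical-to-basolateral direction, with an efflux ratio also determined.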

Chain of Histone-lysine N-methyltransferase, H3 lysine-36 specific (Homo sapiens) (Q96L73 whole entry): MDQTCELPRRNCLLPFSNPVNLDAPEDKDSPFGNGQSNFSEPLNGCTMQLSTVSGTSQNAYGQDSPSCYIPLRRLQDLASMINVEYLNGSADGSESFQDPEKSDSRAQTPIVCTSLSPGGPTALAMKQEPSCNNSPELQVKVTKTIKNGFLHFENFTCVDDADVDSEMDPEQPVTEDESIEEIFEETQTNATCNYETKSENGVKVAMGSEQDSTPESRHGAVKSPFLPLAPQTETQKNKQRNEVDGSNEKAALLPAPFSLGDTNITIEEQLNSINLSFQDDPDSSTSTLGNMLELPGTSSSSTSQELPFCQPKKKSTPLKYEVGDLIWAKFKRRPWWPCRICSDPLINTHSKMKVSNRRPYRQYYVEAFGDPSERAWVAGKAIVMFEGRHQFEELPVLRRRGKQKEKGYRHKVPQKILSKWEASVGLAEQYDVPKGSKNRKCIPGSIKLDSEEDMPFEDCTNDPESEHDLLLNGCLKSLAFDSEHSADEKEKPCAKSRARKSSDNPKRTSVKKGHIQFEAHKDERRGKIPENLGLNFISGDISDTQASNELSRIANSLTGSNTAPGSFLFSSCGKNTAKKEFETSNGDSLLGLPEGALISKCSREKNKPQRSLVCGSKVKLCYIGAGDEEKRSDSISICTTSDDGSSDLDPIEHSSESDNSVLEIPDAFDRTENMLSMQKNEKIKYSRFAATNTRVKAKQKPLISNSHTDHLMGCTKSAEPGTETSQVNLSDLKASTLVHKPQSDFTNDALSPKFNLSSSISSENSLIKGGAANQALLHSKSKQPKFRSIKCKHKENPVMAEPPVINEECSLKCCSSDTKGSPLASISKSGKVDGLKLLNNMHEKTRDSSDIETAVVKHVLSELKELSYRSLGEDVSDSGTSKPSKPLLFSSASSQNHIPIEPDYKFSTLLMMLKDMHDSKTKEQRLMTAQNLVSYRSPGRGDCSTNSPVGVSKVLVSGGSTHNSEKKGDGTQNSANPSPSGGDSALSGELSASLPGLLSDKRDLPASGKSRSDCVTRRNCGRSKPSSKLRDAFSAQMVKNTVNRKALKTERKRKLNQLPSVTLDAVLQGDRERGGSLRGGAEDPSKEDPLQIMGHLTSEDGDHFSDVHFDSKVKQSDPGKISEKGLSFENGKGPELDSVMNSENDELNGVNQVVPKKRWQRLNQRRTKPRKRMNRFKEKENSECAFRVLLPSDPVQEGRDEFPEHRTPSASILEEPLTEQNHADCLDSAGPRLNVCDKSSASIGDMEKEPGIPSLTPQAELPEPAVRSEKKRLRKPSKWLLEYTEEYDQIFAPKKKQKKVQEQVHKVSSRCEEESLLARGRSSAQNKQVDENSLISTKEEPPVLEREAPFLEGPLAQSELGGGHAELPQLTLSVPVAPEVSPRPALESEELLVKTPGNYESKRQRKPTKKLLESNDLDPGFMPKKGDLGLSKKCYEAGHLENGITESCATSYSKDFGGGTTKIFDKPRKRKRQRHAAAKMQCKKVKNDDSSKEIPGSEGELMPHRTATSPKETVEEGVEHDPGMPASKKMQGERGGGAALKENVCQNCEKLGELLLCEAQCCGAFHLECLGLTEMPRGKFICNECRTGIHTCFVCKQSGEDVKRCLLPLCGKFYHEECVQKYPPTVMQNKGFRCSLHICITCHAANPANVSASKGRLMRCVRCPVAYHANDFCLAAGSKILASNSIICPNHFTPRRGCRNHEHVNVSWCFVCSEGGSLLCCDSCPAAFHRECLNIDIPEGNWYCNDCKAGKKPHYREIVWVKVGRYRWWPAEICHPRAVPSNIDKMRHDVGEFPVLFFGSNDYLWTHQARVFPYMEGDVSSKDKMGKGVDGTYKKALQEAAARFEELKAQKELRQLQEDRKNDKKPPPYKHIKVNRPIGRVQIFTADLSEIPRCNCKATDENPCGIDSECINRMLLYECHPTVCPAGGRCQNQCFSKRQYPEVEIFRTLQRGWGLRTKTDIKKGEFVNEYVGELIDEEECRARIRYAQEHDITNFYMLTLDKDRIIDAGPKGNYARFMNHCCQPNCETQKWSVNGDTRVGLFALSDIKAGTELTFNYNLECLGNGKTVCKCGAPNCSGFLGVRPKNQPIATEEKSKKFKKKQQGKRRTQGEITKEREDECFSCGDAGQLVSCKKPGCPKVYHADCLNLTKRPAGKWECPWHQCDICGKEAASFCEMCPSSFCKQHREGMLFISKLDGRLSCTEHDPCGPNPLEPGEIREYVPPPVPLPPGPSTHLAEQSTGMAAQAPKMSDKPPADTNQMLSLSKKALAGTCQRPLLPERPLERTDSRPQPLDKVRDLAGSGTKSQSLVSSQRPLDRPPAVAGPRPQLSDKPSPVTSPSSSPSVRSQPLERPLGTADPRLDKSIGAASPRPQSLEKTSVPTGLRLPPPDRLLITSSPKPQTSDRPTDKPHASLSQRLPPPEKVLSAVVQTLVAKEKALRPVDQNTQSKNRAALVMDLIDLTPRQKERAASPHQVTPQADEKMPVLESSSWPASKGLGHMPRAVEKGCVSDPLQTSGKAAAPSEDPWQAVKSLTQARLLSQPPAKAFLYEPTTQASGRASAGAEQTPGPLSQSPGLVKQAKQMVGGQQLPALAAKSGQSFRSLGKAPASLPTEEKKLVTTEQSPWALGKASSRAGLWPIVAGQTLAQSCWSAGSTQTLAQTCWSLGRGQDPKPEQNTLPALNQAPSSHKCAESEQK
Chain of N-lysine methyltransferase SMYD2 (Q9NRG4 whole entry): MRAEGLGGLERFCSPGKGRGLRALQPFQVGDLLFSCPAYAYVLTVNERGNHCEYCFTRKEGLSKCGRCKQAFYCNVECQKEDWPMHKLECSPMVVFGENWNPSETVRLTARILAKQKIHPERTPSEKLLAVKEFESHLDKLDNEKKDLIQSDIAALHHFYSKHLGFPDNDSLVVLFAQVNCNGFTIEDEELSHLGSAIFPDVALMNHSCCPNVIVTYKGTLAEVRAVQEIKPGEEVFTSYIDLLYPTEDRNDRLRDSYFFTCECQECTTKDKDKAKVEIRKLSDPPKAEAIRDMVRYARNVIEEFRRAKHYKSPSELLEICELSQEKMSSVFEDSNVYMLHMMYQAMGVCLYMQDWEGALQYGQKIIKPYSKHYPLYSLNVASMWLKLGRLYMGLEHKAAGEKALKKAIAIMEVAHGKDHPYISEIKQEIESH

As to `O=C1Cc2cc(C(=O)N[C@H]3C[C@H]4CC[C@@H](C3)N4S(=O)(=O)N3CCC(NCc4ccccc4)CC3)c(Cl)cc2N1`, the inhibition in data set [1], in data set [2], in data set [3], in data set [4] and in data set [5] was less than 30% throughout. The IC50 in data set [6] is more than 50 µM. Further, in data set [7], the Papp at 2 h, 10 µM was found to be 0.34 ×10⁻⁶ cm/s.

Consider `O=C1Cc2cc(C(=O)N[C@H]3C[C@H]4CC[C@@H](C3)N4S(=O)(=O)CC3CCN(CCCC(F)(F)F)CC3)c(Cl)cc2N1`, for which the inhibition in data set [1], in data set [2], in data set [3], in data set [4] and in data set [5] was less than 30% each time. In addition, the IC50 in data set [6] is more than 50 µM. Moreover, in data set [7], the Papp at 2 h, 10 µM stood at 0.64 ×10⁻⁶ cm/s.
